The term IC50 denotes the midpoint of a concentration-inhibition curve.

Data set [1] has as its target T1, Vitamin D3 receptor (Homo sapiens) (UniProt P11473).
T1 sequence (whole entry): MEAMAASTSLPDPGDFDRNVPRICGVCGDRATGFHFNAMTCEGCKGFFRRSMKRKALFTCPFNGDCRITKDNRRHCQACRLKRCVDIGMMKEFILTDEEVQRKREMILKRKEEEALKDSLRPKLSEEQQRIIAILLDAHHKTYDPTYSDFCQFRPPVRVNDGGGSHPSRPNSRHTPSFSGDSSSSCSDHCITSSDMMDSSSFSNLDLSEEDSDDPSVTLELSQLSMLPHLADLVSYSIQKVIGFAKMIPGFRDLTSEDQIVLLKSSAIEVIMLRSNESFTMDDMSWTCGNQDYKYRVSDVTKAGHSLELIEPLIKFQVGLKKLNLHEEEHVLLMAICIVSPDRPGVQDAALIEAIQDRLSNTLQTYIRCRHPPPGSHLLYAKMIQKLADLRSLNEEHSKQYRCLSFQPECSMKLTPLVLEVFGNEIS
Description: Binding affinity to VDR (unknown origin) at 1 uM by fluorescence polarization assay relative to calcipotriol. Summed up: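 PolarScreen VDR competitor fluorescence polarization assay with compounds at 1 μM in triplicate. Read-out used 535 nm excitation and 590 nm emission filters.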

A short description of data set [2]: Cytotoxicity against rat DSL-6A/C1 cells assessed as reduction in cell proliferation at 0.5 uM incubated for 24 hrs by MTT assay. The data set is classed as cell-based. The settings on record: dsl-6a/c1, 24 h.
Data set [3] deals with LTC-14. Description: Inhibition of rat LTC-14 cells activation assessed as inhibition of Fgf mRNA expression at 0.5 uM treated under conditioned media of DSL-6A/C1 cells for 24 hrs by q-PCR analysis. In kind it is functional, cell-based. An outline of the steps: (§1)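 LTC-14 PSCs were exposed for 24 h to conditioned medium from rat DSL-6A/C1 cancer cells containing compound at 0.5 μM. Pdgfa, Pdgfb, Fgf2, Hgf and Periodin mRNA were quantified by RT-qPCR. Three repeats, mean ± SD versus CM alone.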

In data set [4] the test system is LTC-14. Nature of the data set: Inhibition of rat LTC-14 cells activation assessed as inhibition of PDGFA mRNA expression at 0.5 uM treated under conditioned media of DSL-6A/C1 cells for 24 hrs by q-PCR analysis. In kind it is functional, cell-based. Summed up: as §1
In data set [5] the test system is LTC-14. Nature of the data set: Inhibition of rat LTC-14 cells interaction with DSL-6A/C1 cells in conditioned media assessed as inhibition of POSTN protein expression at 0.5 uM measured after 24 hrs by Western blot analysis. The data set is classed as functional, cell-based. Summed up: (§2)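 LTC-14 cells were treated for 24 h with DSL-6A/C1 conditioned medium plus compound (0.5 μM). Proteins were separated on 10% SDS-PAGE, transferred to PVDF and probed with rabbit anti-PDGF-A or anti-POSTN, with β-actin as loading reference.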
On the technique in general: In western blotting, separated proteins are transferred to a membrane and probed.

Data set [6] deals with LTC-14. Description: Inhibition of rat LTC-14 cell activation assessed decrease in TGF-beta1 induced Colla1 mRNA expression at 0.5 uM incubated for 24 hrs by q-PCR analysis. The data set is classed as functional. An outline of the steps:
(§3)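 Immortalized rat PSC line LTC-14, about 1×10^5 cells per well, was grown 24 h at 37 °C in 5% CO2. Cells then received compound (0.5 μM) plus TGF-β1 for 24 h; TGF-β1 is stated as 0.5 ng/mL in the text and 5 ng/mL in the methods. Col1a1 and Acta2 mRNA were measured by RT-qPCR. Mean ± SD versus TGF-β1 alone.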

In data set [7] the test system is LTC-14. Nature of the data set: Inhibition of rat LTC-14 cells activation assessed as inhibition of Hgf mRNA expression at 0.5 uM treated under conditioned media of DSL-6A/C1 cells for 24 hrs by q-PCR analysis. The data set is classed as functional, cell-based. An outline of the steps:
as §1

Data set [8] in a line: Cytotoxicity against rat LTC-14 cells assessed as reduction in cell proliferation incubated for 24 hrs by MTT assay. The note with it: LTC-14, 24 h. In kind it is cell-based.
The subject of data set [9] is LTC-14. Nature of the data set: Inhibition of rat LTC-14 cells activation assessed decrease in TGF-beta1 induced collagen 1 protein expression at 0.5 uM incubated for 24 hrs by Western blot analysis. The data set is classed as functional, cell-based. An outline of the steps: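 LTC-14 cells were treated for 24 h with compound (0.5 μM) plus TGF-β1 (0.5 ng/mL in the text, 5 ng/mL in the methods). Lysates were run on 10% SDS-PAGE, transferred to PVDF and probed with rabbit anti-collagen I, with β-actin as reference. Bands were quantified by densitometry versus TGF-β1 alone.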

For data set [10], the system named is LTC-14. Nature of the data set: Inhibition of rat LTC-14 cells activation assessed as inhibition of PDGFB mRNA expression at 0.5 uM treated under conditioned media of DSL-6A/C1 cells for 24 hrs by q-PCR analysis. The data set is classed as functional, cell-based. An outline of the steps: as §1
Data set [11] deals with LTC-14. Nature of the data set: Inhibition of rat LTC-14 cells interaction with DSL-6A/C1 cells in conditioned media assessed as inhibition of PDGF-A protein expression at 0.5 uM measured after 24 hrs by Western blot analysis. In kind it is functional, cell-based. An outline of the steps:
as §2

Data set [12] has as its system LTC-14. Description: Inhibition of rat LTC-14 cells activation assessed as inhibition of Periodin-mRNA expression at 0.5 uM treated under conditioned media of DSL-6A/C1 cells for 24 hrs by q-PCR analysis. The data set is classed as functional, cell-based. An outline of the steps: as §1
Data set [13] relates to LTC-14. Description: Inhibition of rat LTC-14 cells activation assessed decrease in TGF-beta1 induced Acta2 mRNA expression at 0.5 uM incubated for 24 hrs by q-PCR analysis. In kind it is functional, cell-based. An outline of the steps: as §3

Each structure is given as a SMILES string. Activity calls are given as the source filed them.

Consider `CCn1c(C(=O)NCCN2CCN(C)CC2)ccc1C(CC)(CC)c1ccc(OCCC(C)(C)O)c(C)c1`, for which, in data set [1] (filed as agonist), the RBA came to 68%. Further, the Activity entry in data set [2] is reported as “Non-Toxic”. In addition, the inhibition result in data set [3], in data set [4], in [5], in data set [6], in [7] and in data set [9] was “Active” each time. Further, the inhibition entry in [10], in data set [11], in data set [12] and in data set [13] was “Active” throughout. For the same molecule, in data set [8], the IC50 was greater than 10 µM.
In the case of `CCN(CC)CCNC(=O)c1ccc(C(CC)(CC)c2ccc(OCCC(C)(C)O)c(C)c2)n1CC`, the RBA in data set [1] was determined as 36%. The Activity result in [2] is given as “Non-Toxic”. Also, the inhibition entry in [3], in data set [4], in [6], in data set [7], in data set [9] and in [10] was “Active” throughout. Also, the inhibition entry in data set [12] and in [13] was “Active” throughout. Besides, the IC50 in data set [8] is greater than 10 µM.
For the molecule `CCn1cc(C(CC)(CC)c2ccc(OCC(C)O)c(C)c2)cc1C(=O)NCCN1CCCCC1` (stereo unspecified), in data set [1], the RBA result was “inactive”. The Activity result in [2] is recorded as “Non-Toxic”. The inhibition result in data set [3], in data set [4], in data set [6], in [7], in data set [9] and in data set [10] was “Active” throughout. Moreover, the inhibition result in data set [12] and in data set [13] was “Active” throughout. The IC50 in data set [8] was greater than 10 µM.
As to `CCn1c(C(=O)NCCN2CCCCC2)ccc1C(CC)(CC)c1ccc(OCCC(C)(C)O)c(C)c1`, the RBA in data set [1] is 24%. In addition, the Activity entry in data set [2] is recorded as “Non-Toxic”. Besides, the inhibition result in [3], in data set [4], in data set [6], in data set [7], in data set [9] and in data set [10] was “Active” in each case. The inhibition result in data set [12] and in data set [13] was “Active” in each case. For the same molecule, the IC50 in [8] is greater than 10 µM.
Turning to `CCN(CC)CCCNC(=O)c1ccc(C(CC)(CC)c2ccc(OCCCCCC(C)(C)O)c(C)c2)n1CC`, in data set [1], the RBA is 20%. The inhibition entry in data set [6], in [9] and in data set [13] was “Active” in each case. Besides, in [8], the IC50 is greater than 10 µM.
Regarding `CCN(CC)CCNC(=O)c1cc(C(CC)(CC)c2ccc(OCCCC(O)(CC)CC)c(C)c2)cn1CC`, the RBA in data set [1] is 31%. The inhibition result in data set [6], in data set [9] and in data set [13] was “Active” each time. Further, the IC50 in data set [8] is greater than 10 µM.
On to `CCN(CC)CCCNC(=O)c1cc(C(CC)(CC)c2ccc(OCCCCCC(C)(C)O)c(C)c2)cn1CC`, for which the RBA result in [1] is “inactive”. Moreover, the inhibition result in data set [6], in data set [9] and in data set [13] was “Active” in each case. Besides, in data set [8], the IC50 was greater than 10 µM.
As for `CCCC(O)(CCC)CCOc1ccc(C(CC)(CC)c2ccc(C(=O)NCCCN(CC)CC)n2CC)cc1C`, the RBA in data set [1] (filed as agonist) was found to be 54%. In addition, the inhibition result in data set [6], in data set [9] and in [13] was “Active” in each case. Moreover, the IC50 in [8] is greater than 10 µM.
Take `CCN(CC)CCCNC(=O)c1ccc(C(CC)(CC)c2ccc(OCCCCC(C)(C)O)c(C)c2)n1CC`: the RBA in [1] amounted to 26%. Besides, the inhibition entry in data set [6], in data set [9] and in data set [13] was “Active” in each case. Besides, the IC50 in [8] was greater than 10 µM.
Regarding `CCN(CC)CCCNC(=O)c1ccc(C(CC)(CC)c2ccc(OCC(O)c3ccccc3)c(C)c2)n1CC` (stereo unspecified), in data set [1] (filed as agonist), the RBA came to 75%. Besides, the inhibition result in data set [6], in [9] and in data set [13] was “Active” each time. In addition, in [8], the IC50 was greater than 10 µM.

The record behind these values is ChEMBL document CHEMBL4765486, “Novel Nonsecosteroidal Vitamin D Receptor Modulator Combined with Gemcitabine Enhances Pancreatic Cancer Therapy through Remodeling of the Tumor Microenvironment” (J Med Chem, 2021).
